Bioassay records from PubChem BioAssay.
MDM2 E3 inh – inhibitors of human Mdm2 E3 ubiquitin ligase; cell-based MDM2 ubiquitination luciferase reporter, 2 h; 0 = plate control, 100 = twice control, blank-subtracted; signal enhancement, % at 5 µM; 210,000 tested, 0.11% active;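 active = signal enhancement of 30% or more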;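 note: luminescence tracks abundance of the self-degrading MDM2-luciferase fusion protein; higher signal means inhibition of MDM2 E3 ligase activity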
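Timing – 2 h compound exposure at 37 °C · Assay system – mammalian cells stably expressing self-ubiquitinating, self-degrading MDM2 E3–luciferase fusion · Amount – 2000 cells seeded into each well · Measure – % luminescence enhancement versus blank-corrected plate control mean · Measured by – SteadyLite luminescence, 15 min reagent step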
PKD1 inh – inhibitors of human PKD1 kinase; PKD1 kinase fluorescence polarization assay; 200,000 tested, 0.056% active; inhibition, % (no concentration beside the values); AID 797; Q15139; in the data active = inhibition above about 50%
Redox H2O2 prof – compounds producing H2O2 with reducing agent – biochemical, NIH compound library profiling, artefact control for MLSCN library redox annotation, primary screen; DTT-dependent redox cycling H2O2, phenol red/HRP absorbance; 100% = 100 µM peroxide control, 0% = buffer; activation, % at 10 µM; 200,000 tested, 0.03% active; AID 878;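 active = activation of at least 50% relative to the plate's high and low controls in the primary single-dose screen; inactive = activation below 50%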;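 note: compound incubated with DTT at 0.8 mM final as the reducing agent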
p97 ATPase inh – inhibitors of human p97 ATPase. recombinant p97 ATPase, Kinase-Glo ATP luminescence, 3 h. inhibition, % at 8 µM. 220,000 tested, 0.42% active. AID 1481; in the data active = inhibition above about 15%
KCC2 mod – KCC2 (human) Cl- transport modulation; KCC2 cells, thallium flux FluoZin-2 fluorescence; Q9H2X9; AID 1456; B-score of Tl+ flux slope (higher = more flux/activation; lower = inhibition) at 10 µM; 190,000 tested, 2.2% active;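 active = thallium flux slope and its plate-corrected score both differing from the plate sample mean at a set confidence after two filtering rounds, in either direction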;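 note: slope of fluorescence scaled to starting intensity during 10 to 20 s after thallium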
ROMK primary – modulators of human ROMK potassium channel; Tet-inducible ROMK, thallium flux fluorescence; actives lie on both sides; B-score at 10 µM; 130,000 tested, 2% active; AID 1918;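 active = signal ratio slope over the read window, or its plate-corrected B-score, at least 3 SD from the plate mean, either direction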;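 note: B-score of the F/F0 ratio slope over 7 to 12 s after thallium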
Target sequence (P48048 whole entry, looked up): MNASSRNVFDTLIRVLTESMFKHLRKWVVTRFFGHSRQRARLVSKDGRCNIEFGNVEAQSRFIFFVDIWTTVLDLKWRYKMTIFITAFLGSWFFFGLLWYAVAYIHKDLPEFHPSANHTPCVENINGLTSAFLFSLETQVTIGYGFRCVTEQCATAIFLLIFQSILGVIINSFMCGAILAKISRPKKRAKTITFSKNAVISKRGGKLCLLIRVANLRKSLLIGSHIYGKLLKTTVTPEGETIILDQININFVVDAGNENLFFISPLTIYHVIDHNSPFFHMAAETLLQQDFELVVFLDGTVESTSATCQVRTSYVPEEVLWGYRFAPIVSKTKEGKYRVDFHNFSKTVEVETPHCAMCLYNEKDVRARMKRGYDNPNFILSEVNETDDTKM
ROMK hit retest – human ROMK channel modulation, retest confirmation; shares compounds with ROMK primary; ROMK thallium flux, fluorescence ratio; active compounds read low; normalized thallium flux (F/F0 slope) at 10 µM; 3,000 tested, 54% active; AID 1917;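 active = Flux at 10 µM at least 3 SD below or above vehicle control mean in one or both replicates; inconclusive = no clear call, values can overlap the other calls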
Each line names hits and unclear results; the compound was inactive in the other large screens (follow-up assays come after a bar, where shown). In the library only some 3.4% were active in any assay of this set; here they are far more common.

NS(=O)(=O)c1ccc(NC(=O)c2ccc(S(=O)(=O)N3CCOCC3)o2)cc1	none (no result: PKD1 inh, Redox H2O2 prof)
C=CCn1c(-c2ccccc2)ccc(C#N)c1=O	none (no result: ROMK primary)
CCc1ccc(/C=C2\Oc3c(ccc(O)c3CN3CCN(C)CC3)C2=O)cc1	ROMK primary -8.1 (no result: PKD1 inh, Redox H2O2 prof) | ROMK hit retest 0.046
Oc1ccc2ccccc2c1CN1CCCC1	none
CCOC(=O)c1c(-c2ccc(C)o2)csc1NC(=S)NC(=O)c1ccccc1Br	none (no result: KCC2 mod, ROMK primary)
CC(C)C(=O)NC(Nc1cccc2cccnc12)C(Cl)(Cl)Cl (stereo not given)	none (no result: KCC2 mod)
COC(=O)c1cc(NC(=O)c2c(Cl)cnn2C)cc(C(=O)OC)c1	none
COc1cccc(/C=C2\SC(=S)N(N3C(=O)CCCC3=O)C2=O)c1	ROMK primary -2.7 | ROMK hit retest 0.049
CCN(CC)c1ccc(NC(=O)CCCOc2cccc(C)c2)cc1	none (no result: ROMK primary)
COC(=O)c1ccccc1NC(=O)c1ccc(-c2ccccc2F)o1	none (no result: KCC2 mod, ROMK primary)
S=c1[nH]nc(-c2cccnc2)n1/N=C/c1cccs1	none
CCOc1cc(CNCCO)cc(Br)c1OCc1ccccc1Cl	none
CCCN1C(=O)/C(=C/c2ccncc2)SC1=S	ROMK primary -2.8 | ROMK hit retest 0.044
CC(C)(C)C1CCc2c(sc(NC(=O)C3CC=CCC3C(=O)O)c2C#N)C1 (stereo not given)	ROMK primary -3.5 | ROMK hit retest inconclusive
O=C(CCSc1ccc(Cl)cc1)N1CCN(c2ncccn2)CC1	none (no result: KCC2 mod)
CCN(CC)Cc1cc(O)c(CN(CC)CC)cc1O	none
Cc1sc2ncn3c(C)nnc3c2c1C	none (no result: KCC2 mod, ROMK primary) | ROMK hit retest inactive
COc1cc(OC)c(NC(=O)CCNC(=O)Cn2ccc3ccccc3c2=O)cc1Cl	none (no result: ROMK primary)
COc1ccc(/C=C/C(=O)C23CC4CC(CC(C4)C2)C3)cc1CN1CCOCC1	none
COc1cc(S(=O)(=O)n2ccc(C)n2)c(OC)cc1Cl	none (no result: KCC2 mod)
CCCCNC(=O)C1CCN(S(=O)(=O)c2c(C)noc2/C=C\c2ccc(OC)cc2)CC1	none (no result: ROMK primary) | ROMK hit retest inactive
CC(C)CCNC(=O)C1CCC(=O)N1C(C)C (stereo not given)	none (no result: ROMK primary)
CC(=O)NCCOc1nc(N(C)C)nc(N2CCOCC2)n1	none
O=C(/C=C/c1ccc(O)cc1)c1ccccc1	none (no result: PKD1 inh, Redox H2O2 prof, ROMK primary)
Cc1ccc(OCCNC(=O)C(=O)NCc2ccco2)cc1	ROMK primary 3 | ROMK hit retest 0.1
COC(=O)[C@@]1(Cc2ccc(F)cc2)[C@H]2c3cc(C(=O)N4CCCC4)n(CCc4ccc(O)c(O)c4)c3C[C@H]2CN1C(=O)c1ccccc1	none (no result: MDM2 E3 inh) | ROMK hit retest inconclusive
Cc1c(C(=O)O)oc2ccc(S(=O)(=O)NCc3ccc4c(c3)OCO4)cc12	none (no result: ROMK primary) | ROMK hit retest inactive
CCCC(CCC(=O)Nc1ccc(C(=O)OC)cc1)C(=O)O (stereo not given)	none (no result: ROMK primary)
CCN1CCN(Cc2c(O)ccc3c2O/C(=C\c2ccc(C)cc2)C3=O)CC1	ROMK primary -5.7 | ROMK hit retest 0.04
CCC(C)N1C(=O)CCC1C(=O)O (stereo not given)	ROMK primary -8.2 | ROMK hit retest inactive
COc1cc(/C=C2\SC(=S)N(NC(=O)c3ccncc3)C2=O)ccc1O	none (no result: PKD1 inh, Redox H2O2 prof)
Cn1cccc1/C=C1\SC(=S)N(NC(=O)c2ccccc2)C1=O	ROMK primary -2.7 | ROMK hit retest 0.06
NNC(=O)c1oc2ccccc2c1-n1cccc1	none
COc1ccc(N(C(=O)CCl)C(C(=O)NCCc2ccccc2)c2cccs2)cc1Cl (stereo not given)	ROMK primary -3.3 (no result: MDM2 E3 inh) | ROMK hit retest 0.063
O=C(N=Nc1c(O)n(Cc2ccccc2)c2ccccc12)c1ccc(O)cc1	none
COc1ccc(OC)c(NC(=O)CSc2ncnc3c2cnn3-c2ccccc2Cl)c1	ROMK primary -3.2 | ROMK hit retest 0.06
CC(=O)N1CCc2cc(C(=O)CN3CCC(C)CC3)ccc21	none (no result: KCC2 mod, ROMK primary)
